Data: PMC2828537 (Pflugers Archiv : European journal of physiology, 2009)

Experiments:
Assay type in all cases: cell-based
murine TRPV1 [1] = molecular target: T1, murine TRPV1 (Mus musculus, UniProt Q704Y3); test: Two-electrode voltage clamp of Xenopus oocytes expressing murine TRPV1; settings: 100 µM FFA with 100 µM 2APB
How it was run: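 Collagenase-defolliculated Xenopus oocytes (>1.5 mm) were injected with 5 ng cRNA and kept 2–5 days at 19°C in ND96. Two-electrode clamp used a nominally Ca²⁺-free bath (pH 7.4), holding −20 mV, a 20 ms step to −100 mV, then a 200 ms ramp to +100 mV each second, at 22°C.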

[2] = molecular target: T2, human TRPA1 endogenously expressed in WI-38 fibroblasts (Homo sapiens, UniProt O75762); test: Whole-cell recordings of WI-38 cells
How it was run: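 WI-38 cells grown in MEM with 10% heat-inactivated FBS and penicillin/streptomycin at 37°C, 5% CO₂. Cells were detached with 0.05% trypsin plus 0.53 mM EDTA in Ca²⁺/Mg²⁺-free HBSS for 5–10 min, held at 37°C, then settled on polyornithine-coated coverslips for 3–5 min before perfusion. Whole-cell voltage clamp was sampled at 5 kHz, with 100 ms ramps from −100 to +100 mV (holding −60 mV) applied every 0.5 s.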

murine TRPV1 [3] = molecular target: T1, murine TRPV1; test: Fura2 Ca2+ imaging of HEK293 cells transiently expressing TRPV1
How it was run: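 Murine TRPV1 (pIRES2EGFP) was transiently expressed in HEK293 cells, which were seeded on polyornithine coverslips one day after transfection. After 16 hrs, cells were loaded with 2 µM Fura2-AM plus 0.05% Pluronic F-127 (60 min, 37°C). Transfected cells were identified by GFP (470 nm). Imaging used 340/380 nm excitation and 510 nm emission at 22°C. Capsaicin and test compound were perfused at final concentration. Maximal Fura2 ratio change reported, n = 3.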

HEK293 cells = test: Fluo4 [Ca2+]i assay in parental HEK293 cells; settings: 300 µM
How it was run: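 Wild-type HEK293 cells in DMEM (4.5 mg/ml glucose, 10% heat-inactivated FBS, penicillin/streptomycin), plated on polyornithine-treated wells for 14–18 hrs. Loaded with Fluo4-AM (2 µM, 60 min, 37°C) in ECS with 2 mM probenecid, then washed. Test compound was given robotically at 300 µM final. Fluorescence was read on a plate reader at ex 494/em 525 nm, 0.67 Hz, 20–25°C.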

[4] = molecular target: human TRPA1 Cys621Ser, Cys641Ser and Cys665Ser triple mutant (Homo sapiens, UniProt O75762, C621S/C641S/C665S); test: Currents of human TRPA1 triple cysteine mutant; settings: HH, unpublished results
rat TRPA1 = rat TRPA1 (Rattus norvegicus, UniProt Q6RI86); test: Two-electrode voltage clamp of Xenopus oocytes expressing rat TRPA1; settings: for response to FFA and AITC together, % of that evoked by FFA alone: 30 µM FFA + 3 µM AITC; for current stimulated by FFA and CA together, % of that evoked by FFA: 30 µM FFA + 3 µM CA; for current with FFA at 14°C, % of that evoked by the same concentration at 22°C / increase of FFA-activated current by raising bath Ca2+ to 10 mM / decrease of FFA-activated current amplitude in BAPTA-injected oocytes: 30 µM FFA; for decrease of FFA-activated current amplitude in BAPTA-injected oocytes / EC50: nominally Ca2+-free bath; for decrease of FFA-activated current amplitude in BAPTA-injected oocytes: BAPTA ~2.5 mM
[5] = molecular target: T2, human TRPA1 endogenously expressed in WI-38 fibroblasts; test: Fluo4 [Ca2+]i assay in WI-38 fibroblasts
murine TRPV3 = molecular target: T3, murine TRPV3 (Mus musculus, UniProt Q8K424); test: Fluo4 [Ca2+]i assay in stable HEK293 TRPV3 cell line
T3 sequence (Q8K424 1-791): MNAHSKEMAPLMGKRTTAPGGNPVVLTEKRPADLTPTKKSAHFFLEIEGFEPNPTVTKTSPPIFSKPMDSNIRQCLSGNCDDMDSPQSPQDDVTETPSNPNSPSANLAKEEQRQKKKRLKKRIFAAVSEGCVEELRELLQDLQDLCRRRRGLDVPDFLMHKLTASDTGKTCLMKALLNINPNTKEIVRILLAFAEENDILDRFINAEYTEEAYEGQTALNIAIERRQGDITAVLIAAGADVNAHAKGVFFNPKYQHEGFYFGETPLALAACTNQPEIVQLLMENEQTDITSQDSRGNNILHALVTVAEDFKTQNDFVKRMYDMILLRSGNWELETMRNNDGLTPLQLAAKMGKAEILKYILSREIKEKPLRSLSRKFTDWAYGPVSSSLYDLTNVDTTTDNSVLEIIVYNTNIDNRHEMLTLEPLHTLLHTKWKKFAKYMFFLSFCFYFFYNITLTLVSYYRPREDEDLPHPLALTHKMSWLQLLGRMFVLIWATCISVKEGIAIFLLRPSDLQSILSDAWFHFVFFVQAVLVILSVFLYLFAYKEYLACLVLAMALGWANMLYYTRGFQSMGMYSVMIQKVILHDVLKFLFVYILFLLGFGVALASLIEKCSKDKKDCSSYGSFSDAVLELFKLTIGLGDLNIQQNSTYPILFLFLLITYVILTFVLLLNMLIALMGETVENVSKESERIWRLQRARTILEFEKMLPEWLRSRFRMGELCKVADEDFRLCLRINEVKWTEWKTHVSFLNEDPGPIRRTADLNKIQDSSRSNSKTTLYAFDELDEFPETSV
How it was run: (§1)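 Stable HEK293 lines expressing murine TRPV3 (clonal) or TRPM8 (polyclonal), selected with 400 µg/ml G418. Seeded at ~100,000 cells/well on polyornithine-treated wells and grown 14–18 hrs. Loaded with 2 µM Fluo4-AM plus 0.05% Pluronic F-127 in ECS (pH 7.4) for 60 min at 37°C, with 2 mM probenecid throughout. Test compound and channel agonist added robotically. Fluorescence read at ex 494/em 525 nm, 0.67 Hz, 20–25°C. Maximal fluorescence change reported, n = 3.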

human TRPA1 = human TRPA1 (Homo sapiens, UniProt O75762); test: Fluo4 [Ca2+]i assay in HEK-A1 cells
murine TRPM8 = murine TRPM8 (Mus musculus, UniProt Q8R4D5); test: Fluo4 [Ca2+]i assay in stable HEK293 TRPM8 cell line
How it was run: as §1

[6] = high concentrations of FFA (30 to 300 µM)

T2 sequence (O75762 whole entry, the tested form may be a part): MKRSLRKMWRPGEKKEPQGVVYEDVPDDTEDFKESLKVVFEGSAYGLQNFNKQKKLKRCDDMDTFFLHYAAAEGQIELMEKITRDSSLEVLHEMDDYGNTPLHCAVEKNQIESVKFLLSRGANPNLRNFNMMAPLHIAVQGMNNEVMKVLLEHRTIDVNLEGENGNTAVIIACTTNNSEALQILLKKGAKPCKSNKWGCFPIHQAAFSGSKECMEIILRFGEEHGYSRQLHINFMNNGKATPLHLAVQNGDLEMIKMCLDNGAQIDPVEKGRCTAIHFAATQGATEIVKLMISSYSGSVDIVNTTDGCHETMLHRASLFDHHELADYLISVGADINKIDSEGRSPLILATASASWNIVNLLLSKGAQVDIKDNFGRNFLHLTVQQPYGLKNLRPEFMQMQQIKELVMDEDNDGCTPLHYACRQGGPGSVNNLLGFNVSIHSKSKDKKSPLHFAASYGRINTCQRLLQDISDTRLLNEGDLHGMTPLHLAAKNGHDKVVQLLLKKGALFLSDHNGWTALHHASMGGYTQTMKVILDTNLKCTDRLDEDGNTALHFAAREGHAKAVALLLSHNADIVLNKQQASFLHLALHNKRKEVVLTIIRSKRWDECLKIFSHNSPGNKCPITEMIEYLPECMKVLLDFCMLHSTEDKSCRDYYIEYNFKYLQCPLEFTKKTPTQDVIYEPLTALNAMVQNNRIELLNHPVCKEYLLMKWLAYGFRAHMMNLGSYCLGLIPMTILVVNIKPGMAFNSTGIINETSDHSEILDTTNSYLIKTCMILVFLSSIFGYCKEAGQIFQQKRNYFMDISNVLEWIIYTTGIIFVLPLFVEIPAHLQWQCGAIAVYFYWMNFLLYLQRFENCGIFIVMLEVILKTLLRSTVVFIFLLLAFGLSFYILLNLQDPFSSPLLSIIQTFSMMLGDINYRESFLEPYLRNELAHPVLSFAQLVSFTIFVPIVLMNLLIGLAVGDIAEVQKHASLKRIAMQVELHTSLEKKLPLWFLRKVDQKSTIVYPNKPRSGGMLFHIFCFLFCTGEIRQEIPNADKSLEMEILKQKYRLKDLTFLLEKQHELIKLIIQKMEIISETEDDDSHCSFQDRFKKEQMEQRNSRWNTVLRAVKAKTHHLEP
Chain of rat TRPA1 (Q6RI86 whole entry): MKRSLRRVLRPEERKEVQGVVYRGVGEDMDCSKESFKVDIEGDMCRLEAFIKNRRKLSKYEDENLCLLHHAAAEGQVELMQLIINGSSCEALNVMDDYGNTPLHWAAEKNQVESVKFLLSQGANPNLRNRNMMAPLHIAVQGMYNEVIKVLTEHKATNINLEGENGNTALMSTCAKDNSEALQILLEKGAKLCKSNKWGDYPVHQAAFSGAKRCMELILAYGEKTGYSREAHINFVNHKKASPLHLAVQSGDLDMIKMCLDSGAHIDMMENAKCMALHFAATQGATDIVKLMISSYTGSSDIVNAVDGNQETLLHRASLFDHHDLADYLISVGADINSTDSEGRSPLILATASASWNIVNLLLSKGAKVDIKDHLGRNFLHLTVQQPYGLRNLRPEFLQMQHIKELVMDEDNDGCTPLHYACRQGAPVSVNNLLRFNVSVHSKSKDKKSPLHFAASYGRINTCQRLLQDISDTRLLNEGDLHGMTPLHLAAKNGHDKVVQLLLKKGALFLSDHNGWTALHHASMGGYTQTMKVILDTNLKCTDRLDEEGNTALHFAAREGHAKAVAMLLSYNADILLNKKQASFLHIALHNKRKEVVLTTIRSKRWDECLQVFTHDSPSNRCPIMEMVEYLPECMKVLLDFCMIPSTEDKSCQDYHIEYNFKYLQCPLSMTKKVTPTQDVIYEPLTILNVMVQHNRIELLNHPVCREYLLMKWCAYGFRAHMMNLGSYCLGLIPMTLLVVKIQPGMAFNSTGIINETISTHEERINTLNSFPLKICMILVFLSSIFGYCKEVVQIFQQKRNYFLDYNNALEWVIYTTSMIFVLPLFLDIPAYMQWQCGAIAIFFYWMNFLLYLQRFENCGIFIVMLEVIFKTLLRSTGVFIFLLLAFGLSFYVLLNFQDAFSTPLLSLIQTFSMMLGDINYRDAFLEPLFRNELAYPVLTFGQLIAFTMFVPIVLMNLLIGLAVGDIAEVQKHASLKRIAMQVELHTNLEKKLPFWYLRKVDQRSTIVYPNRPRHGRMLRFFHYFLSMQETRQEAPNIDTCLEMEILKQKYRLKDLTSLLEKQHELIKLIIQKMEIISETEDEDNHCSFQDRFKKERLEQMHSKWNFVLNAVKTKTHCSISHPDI
T1 sequence (Q704Y3 whole entry): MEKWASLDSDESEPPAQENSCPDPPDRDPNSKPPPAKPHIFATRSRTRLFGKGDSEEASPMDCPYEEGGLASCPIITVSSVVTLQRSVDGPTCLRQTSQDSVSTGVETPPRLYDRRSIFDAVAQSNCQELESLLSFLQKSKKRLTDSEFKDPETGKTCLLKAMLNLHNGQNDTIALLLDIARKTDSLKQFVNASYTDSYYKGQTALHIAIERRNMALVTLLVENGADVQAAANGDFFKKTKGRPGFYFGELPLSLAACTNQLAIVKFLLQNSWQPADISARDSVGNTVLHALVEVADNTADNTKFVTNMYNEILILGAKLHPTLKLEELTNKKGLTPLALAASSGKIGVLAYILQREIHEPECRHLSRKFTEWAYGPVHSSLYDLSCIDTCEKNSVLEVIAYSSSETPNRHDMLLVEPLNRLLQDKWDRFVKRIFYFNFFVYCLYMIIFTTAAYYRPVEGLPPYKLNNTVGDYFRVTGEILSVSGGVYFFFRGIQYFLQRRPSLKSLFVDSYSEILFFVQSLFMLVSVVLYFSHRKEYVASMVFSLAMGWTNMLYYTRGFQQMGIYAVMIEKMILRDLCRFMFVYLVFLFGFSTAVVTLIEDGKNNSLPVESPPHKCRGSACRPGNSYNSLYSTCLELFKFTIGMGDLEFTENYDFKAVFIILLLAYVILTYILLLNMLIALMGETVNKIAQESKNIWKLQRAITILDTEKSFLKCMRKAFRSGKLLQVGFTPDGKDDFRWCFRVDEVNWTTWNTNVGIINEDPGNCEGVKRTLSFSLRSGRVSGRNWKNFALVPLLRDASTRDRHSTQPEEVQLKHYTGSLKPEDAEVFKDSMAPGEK
Chain of murine TRPM8 (Q8R4D5 whole entry): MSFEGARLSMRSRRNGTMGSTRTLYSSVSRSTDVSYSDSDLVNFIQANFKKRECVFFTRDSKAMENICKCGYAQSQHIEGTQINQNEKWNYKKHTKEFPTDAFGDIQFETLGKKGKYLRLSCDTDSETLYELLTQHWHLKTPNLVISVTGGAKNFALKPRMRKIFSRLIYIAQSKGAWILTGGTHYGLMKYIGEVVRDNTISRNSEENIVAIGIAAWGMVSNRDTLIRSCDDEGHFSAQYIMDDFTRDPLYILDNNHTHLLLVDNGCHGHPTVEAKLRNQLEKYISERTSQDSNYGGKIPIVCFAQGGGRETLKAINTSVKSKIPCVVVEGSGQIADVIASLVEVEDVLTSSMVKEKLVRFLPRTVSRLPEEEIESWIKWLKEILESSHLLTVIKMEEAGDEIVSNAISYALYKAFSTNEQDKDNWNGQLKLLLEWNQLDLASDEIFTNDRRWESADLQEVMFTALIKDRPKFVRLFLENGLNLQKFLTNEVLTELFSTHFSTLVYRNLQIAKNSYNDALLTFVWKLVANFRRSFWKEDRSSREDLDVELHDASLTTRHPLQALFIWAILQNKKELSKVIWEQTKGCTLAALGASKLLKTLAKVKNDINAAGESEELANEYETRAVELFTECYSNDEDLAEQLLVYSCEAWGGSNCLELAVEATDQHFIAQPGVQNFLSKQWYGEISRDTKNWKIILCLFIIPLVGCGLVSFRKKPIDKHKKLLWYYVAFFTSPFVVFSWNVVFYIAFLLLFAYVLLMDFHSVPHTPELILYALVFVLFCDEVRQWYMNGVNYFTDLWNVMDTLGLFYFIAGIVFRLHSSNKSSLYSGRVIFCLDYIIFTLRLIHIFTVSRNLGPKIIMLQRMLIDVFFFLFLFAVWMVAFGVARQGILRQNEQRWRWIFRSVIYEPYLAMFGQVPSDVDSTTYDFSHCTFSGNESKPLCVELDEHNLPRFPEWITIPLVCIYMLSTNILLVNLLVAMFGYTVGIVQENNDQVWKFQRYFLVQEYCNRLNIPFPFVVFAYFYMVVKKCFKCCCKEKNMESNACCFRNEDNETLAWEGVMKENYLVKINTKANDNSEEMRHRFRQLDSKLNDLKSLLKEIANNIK
Chain of human TRPA1 (O75762 whole entry): as the sequence (O75762 whole entry, the tested form may be a part) above
Chain of human TRPA1 Cys621Ser, Cys641Ser and Cys665Ser triple mutant (O75762 whole entry C621S/C641S/C665S): as the sequence (O75762 whole entry, the tested form may be a part) above, with C621S, C641S, C665S counted along it

suppression of 2APB-activated current (murine TRPV1 [1]; +100 mV): 57%
suppression of 2APB-activated current (murine TRPV1 [1]; −100 mV): 75%
Hill co-efficient at +100 mV ([2]; +100 mV): 1.7 ± 0.2
EC50 ([2]; EC50 for FFA-evoked whole-cell currents at +100 mV, +100 mV): 44 ± 11 µM
EC50 ([2]; EC50 for FFA-evoked whole-cell currents at −100 mV, −100 mV): 55 ± 4 µM
Hill co-efficient at −100 mV ([2]; −100 mV): 2.4 ± 0.1
increase in Fura2 ratio upon application (murine TRPV1 [3]; FFA from 3.7 to 100 µM): no significant increase
effect on [Ca2+]i increase elicited by the channel's agonist (murine TRPV1 [3]; [6]): inhibited
concentration-response curve in triple cysteine mutant [4]: right-shifted
threshold of activation (rat TRPA1): about 10 µM
response to FFA and AITC together, % of that evoked by FFA alone (rat TRPA1; +100 mV): 300 ± 52%
response to FFA and AITC together, % of that evoked by FFA alone (rat TRPA1; −100 mV): 350 ± 62%
current stimulated by FFA and CA together, % of that evoked by FFA (rat TRPA1; +100 mV): 223 ± 25%
current stimulated by FFA and CA together, % of that evoked by FFA (rat TRPA1; −100 mV): 234 ± 43%
current with FFA at 14°C, % of that evoked by the same concentration at 22°C (rat TRPA1; +100 mV): 226 ± 86%
current with FFA at 14°C, % of that evoked by the same concentration at 22°C (rat TRPA1; −100 mV): 315 ± 85%
increase of FFA-activated current by raising bath Ca2+ to 10 mM (rat TRPA1; +100 mV): 240 ± 39%
decrease of FFA-activated current amplitude in BAPTA-injected oocytes (rat TRPA1; +100 mV): ~ 44%
decrease of FFA-activated current amplitude in BAPTA-injected oocytes (rat TRPA1; −100 mV): ~ 33%
increase of FFA-activated current by raising bath Ca2+ to 10 mM (rat TRPA1; −100 mV): 309 ± 49%
Hill co-efficient at +100 mV (rat TRPA1; +100 mV): 2.2 ± 0.2
EC50 (rat TRPA1; EC50 for current activation at +100 mV, +100 mV): 78 ± 4 µM
EC50 (rat TRPA1; EC50 for current activation at −100 mV, −100 mV): 147 ± 4 µM
Hill co-efficient at −100 mV (rat TRPA1; −100 mV): 2.2 ± 0.1
agonist effect on Fluo4 fluorescence ([Ca2+]i) in WI-38 cells ([5]; 300 µM): increased the Fluo4 fluorescence
nH (Hill coefficient) ([5]; WI-38 cells): 1.3 ± 0.2
increase in Fluo4 fluorescence upon application (murine TRPV3; FFA from 3.7 to 100 µM): no significant increase
effect on [Ca2+]i increase elicited by the channel's agonist (murine TRPV3; [6]): inhibited
EC50 (human TRPA1): 57 ± 5 µM
nH (Hill coefficient) (human TRPA1; HEK-A1 cells): 1.6 ± 0.1
Fluo4 fluorescence change (murine TRPM8; 300 µM FFA): slow fluorescence increase
increase in Fluo4 fluorescence upon application (murine TRPM8; FFA from 3.7 to 100 µM): no significant increase
effect on [Ca2+]i increase elicited by the channel's agonist (murine TRPM8; [6]): inhibited
Structure (SMILES): O=C(O)c1ccccc1Nc1cccc(C(F)(F)F)c1 [FFA, flufenamic acid]
effect on Fluo4 fluorescence in HEK293 cells (HEK293 cells): little effect
